ChEMBL document CHEMBL1132694, “Discovery and structure-activity relationships of imidazole-containing tetrahydrobenzodiazepine inhibitors of farnesyltransferase” (J Med Chem, 1999)

Molecular target: T1, Protein farnesyltransferase (Homo sapiens, UniProt P49354+P49356)
Experiment: Inhibitory activity against human purified recombinant farnesyltransferase (hFT)
Assay type: protein-complex assay
Conditions: not given
In short: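 Purified (>90%) recombinant human FT at 0.3 nM, with 10 μM ZnCl2. Activity was measured as incorporation of tritium from [3H]farnesyl pyrophosphate into recombinant human H-Ras. Result reported as IC50.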

IC50	SMILES
0.145 µM	O=C(c1cccc2ccccc12)N1CCN(Cc2c[nH]cn2)c2ccc(-c3cccnc3)cc2C1
0.48 µM	O=S(=O)(c1cccc2ccccc12)N1CCN(Cc2c[nH]cn2)c2ccccc2C1
0.186 µM	O=C(c1cccc2ccccc12)N1CCN(Cc2cnc[nH]2)c2ccc(C3CCCCC3)cc2C1
0.0181 µM	O=C(Nc1ccc2c(c1)N(Cc1c[nH]cn1)CCN(C(=O)c1cccc3ccccc13)C2)C1CCCCC1
0.0154 µM	O=C(c1cccc2ccccc12)N1CCN(Cc2c[nH]cn2)c2ccc(-c3ccncc3)cc2C1
0.177 µM	O=C(c1cccc2ccccc12)N1CCN(Cc2c[nH]cn2)c2ccc(-c3ccccn3)cc2C1
0.168 µM	CC(=O)Nc1ccc2c(c1)N(Cc1cnc[nH]1)CCN(C(=O)c1cccc3ccccc13)C2
0.249 µM	O=C(c1cccc2ccccc12)N1CCN(Cc2c[nH]cn2)c2cc(NS(=O)(=O)c3ccccc3)ccc2C1
0.32 µM	O=C(c1ccccc1-c1ccccc1)N1CCN(Cc2cnc[nH]2)c2ccccc2C1
0.426 µM	O=S(=O)(c1cccc2ccccc12)N1CCN(Cc2c[nH]cn2)c2ccc(-c3ccccc3)cc2C1
1.42 µM	N#CN=C(Nc1ccc(Cl)cc1)N1CCN(Cc2cnc[nH]2)c2ccc(-c3ccccc3)cc2C1
0.0285 µM	O=C(Nc1ccc2c(c1)N(Cc1c[nH]cn1)CCN(C(=O)c1cccc3ccccc13)C2)c1ccccc1
0.84 µM	NCc1ncc(CN2CCN(C(=O)c3cccc4ccccc34)Cc3ccccc32)[nH]1
0.46 µM	O=C(c1cccc2ccccc12)N1CCN(Cc2c[nH]cn2)c2ccccc2C1
0.028 µM	O=C(Nc1ccc2c(c1)N(Cc1cnc[nH]1)CCN(C(=O)c1cccc3ccccc13)C2)OC1CCCCC1
0.124 µM	O=C(c1ccccc1SCCO)N1CCN(Cc2cnc[nH]2)c2ccc(-c3ccccc3)cc2C1
27 µM	COCC[C@H]1CN(C(=O)c2cccc3ccccc23)CCN1C(=O)CCc1cnc[nH]1
0.34 µM	O=C(c1cccc2ccccc12)N1CCN(CCc2c[nH]cn2)c2ccccc2C1
0.058 µM	COc1ccc2ccccc2c1C(=O)N1CCN(Cc2cnc[nH]2)c2ccc(-c3ccccc3)cc2C1
2.8 µM	O=C(c1cccc2ccccc12)N1CCN(Cc2cnc[nH]2)Cc2ccccc21
10 µM	COCC[C@H]1CN(C(=O)c2cccc3ccccc23)CCN1CCCc1c[nH]cn1
0.72 µM	COC(=O)c1ccccc1S(=O)(=O)N1CCN(Cc2c[nH]cn2)c2ccccc2C1
1.3 µM	COCC[C@H]1CN(C(=O)c2cccc3ccccc23)CCN1Cc1c[nH]cn1
34 µM	COCC[C@H]1CN(C(=O)c2cccc3ccccc23)CCN1C(=O)Cc1cnc[nH]1
0.095 µM	O=C(c1cccc2ccccc12)N1CCN(Cc2cnc[nH]2)c2ccc(-c3ccccc3)cc2C1
0.6 µM	O=C(c1ccccc1NCc1ccccc1)N1CCN(Cc2cnc[nH]2)c2ccccc2C1
0.205 µM	O=C(N1CCN(Cc2cnc[nH]2)c2ccc(-c3ccccc3)cc2C1)N1CCCc2ccccc21
0.7 µM	O=C(Cc1ccccc1Oc1ccccc1)N1CCN(Cc2c[nH]cn2)c2ccccc2C1
0.0355 µM	O=C(Nc1ccc2c(c1)N(Cc1c[nH]cn1)CCN(C(=O)c1cccc3ccccc13)C2)NC1CCCCC1
0.54 µM	O=C(c1cccc2ccccc12)N1CCN(Cc2cnc[nH]2)c2cc(Cl)ccc2C1

Molecular target: T1, Protein farnesyltransferase
Experiment: Phenotypic reversion of H-Ras transformed NIH3T3 cells at 5 uM.
Assay type: functional, cell-based
Conditions: Mus musculus

Reversion activity	SMILES
70%	O=C(c1cccc2ccccc12)N1CCN(Cc2c[nH]cn2)c2ccc(-c3cccnc3)cc2C1
45%	O=C(Nc1ccc2c(c1)N(Cc1c[nH]cn1)CCN(C(=O)c1cccc3ccccc13)C2)C1CCCCC1
95%	O=C(c1cccc2ccccc12)N1CCN(Cc2c[nH]cn2)c2ccc(-c3ccncc3)cc2C1
0%	O=C(c1cccc2ccccc12)N1CCN(Cc2c[nH]cn2)c2ccc(-c3ccccn3)cc2C1
0%	O=C(c1cccc2ccccc12)N1CCN(Cc2c[nH]cn2)c2cc(NS(=O)(=O)c3ccccc3)ccc2C1
25%	O=S(=O)(c1cccc2ccccc12)N1CCN(Cc2c[nH]cn2)c2ccc(-c3ccccc3)cc2C1
75%	O=C(Nc1ccc2c(c1)N(Cc1c[nH]cn1)CCN(C(=O)c1cccc3ccccc13)C2)c1ccccc1
0%	O=C(Nc1ccc2c(c1)N(Cc1c[nH]cn1)CCN(C(=O)c1cccc3ccccc13)C2)NC1CCCCC1

Tested on: Mus musculus
Experiment: In vivo antitumor activity against Rat-1 tumors in mice at 10 mg/kg
Assay type: functional
Conditions: not given
In short: (§1)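 Female athymic Balb/c-background mice (18-22 g) were implanted ip with 1 × 10^6 in vitro-propagated H-Ras-transformed Rat-1 fibroblasts. Dosing was ip, once daily for 7 days from day 1, with compound in 10% ethanol/sterile water given within 1 h of dissolution. Groups were typically 6 treated and 8 control mice. Read-out was median survival as %T/C, with ≥125% counted active (Gehan's generalized Wilcoxon test).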

SMILES	T/C
O=C(Nc1ccc2c(c1)N(Cc1c[nH]cn1)CCN(C(=O)c1cccc3ccccc13)C2)C1CCCCC1	138%

Molecular target: T1, Protein farnesyltransferase
Experiment: Phenotypic reversion of H-Ras transformed NIH3T3 cells by the compound at a concentration of 10 uM
Assay type: functional, cell-based
Conditions: Mus musculus

Reversion activity	SMILES
0%	O=C(c1cccc2ccccc12)N1CCN(Cc2c[nH]cn2)c2ccccc2C1
20%	O=C(c1cccc2ccccc12)N1CCN(CCc2c[nH]cn2)c2ccccc2C1

Tested on: Rat1
Experiment: Inhibition of anchorage independent growth of H-Ras transformed Rat-1 cells.
Assay type: functional, cell-based
Conditions: not given

SMILES	EC50
O=C(c1cccc2ccccc12)N1CCN(Cc2c[nH]cn2)c2ccc(-c3cccnc3)cc2C1	1 µM
O=C(Nc1ccc2c(c1)N(Cc1c[nH]cn1)CCN(C(=O)c1cccc3ccccc13)C2)C1CCCCC1	0.34 µM
O=C(c1cccc2ccccc12)N1CCN(Cc2c[nH]cn2)c2ccc(-c3ccncc3)cc2C1	0.2 µM
O=C(c1cccc2ccccc12)N1CCN(Cc2c[nH]cn2)c2cc(NS(=O)(=O)c3ccccc3)ccc2C1	11 µM
O=C(Nc1ccc2c(c1)N(Cc1c[nH]cn1)CCN(C(=O)c1cccc3ccccc13)C2)c1ccccc1	0.3 µM
O=C(c1cccc2ccccc12)N1CCN(Cc2c[nH]cn2)c2ccccc2C1	6 µM
COC(=O)c1ccccc1S(=O)(=O)N1CCN(Cc2c[nH]cn2)c2ccccc2C1	1.6 µM
O=C(c1ccccc1NCc1ccccc1)N1CCN(Cc2cnc[nH]2)c2ccccc2C1	2.4 µM
O=C(Nc1ccc2c(c1)N(Cc1c[nH]cn1)CCN(C(=O)c1cccc3ccccc13)C2)NC1CCCCC1	4 µM

Molecular target: T1, Protein farnesyltransferase
Experiment: Phenotypic reversion of H-Ras transformed NIH3T3 cells at 1.25 uM
Assay type: functional, cell-based
Conditions: Mus musculus

Reversion activity	SMILES
0%	O=C(c1cccc2ccccc12)N1CCN(Cc2c[nH]cn2)c2ccc(-c3cccnc3)cc2C1
0%	O=C(Nc1ccc2c(c1)N(Cc1c[nH]cn1)CCN(C(=O)c1cccc3ccccc13)C2)C1CCCCC1
60%	O=C(c1cccc2ccccc12)N1CCN(Cc2c[nH]cn2)c2ccc(-c3ccncc3)cc2C1
0%	O=C(c1cccc2ccccc12)N1CCN(Cc2c[nH]cn2)c2ccc(-c3ccccn3)cc2C1
0%	O=C(c1cccc2ccccc12)N1CCN(Cc2c[nH]cn2)c2cc(NS(=O)(=O)c3ccccc3)ccc2C1
0%	O=S(=O)(c1cccc2ccccc12)N1CCN(Cc2c[nH]cn2)c2ccc(-c3ccccc3)cc2C1
0%	O=C(Nc1ccc2c(c1)N(Cc1c[nH]cn1)CCN(C(=O)c1cccc3ccccc13)C2)c1ccccc1
0%	O=C(Nc1ccc2c(c1)N(Cc1c[nH]cn1)CCN(C(=O)c1cccc3ccccc13)C2)NC1CCCCC1

Tested on: Mus musculus
Experiment: In vivo antitumor activity against Rat-1 tumors in mice at 90 mg/kg
Assay type: functional
Conditions: not given
In short: as §1

SMILES	T/C
O=C(c1cccc2ccccc12)N1CCN(Cc2c[nH]cn2)c2ccc(-c3ccncc3)cc2C1	108%
O=C(Nc1ccc2c(c1)N(Cc1c[nH]cn1)CCN(C(=O)c1cccc3ccccc13)C2)c1ccccc1	128%
